The MIC is the least concentration at which growth counts as inhibited.

Test [1] has as its system Nakaseomyces glabratus. Put plainly: Antifungal activity against Candida glabrata isolate 4293 after 48 hrs by broth microdilution method. The test is classed as functional. Summed up:
(§1)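 CLSI broth microdilution with final drug concentrations […], incubated at 35°C and read spectrophotometrically at 490 nm at 24 and 48 h. MIC is the first concentration giving 50% turbidity reduction versus control, or 90% for amphotericin B. Run in quintuplicate.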
A general note: Broth dilution looks for growth in wells or tubes with falling amounts of substance.

The subject of the next test is Candida parapsilosis. Put plainly: Antifungal activity against Candida parapsilosis ATCC 22019 after 48 hrs by broth microdilution method. The conditions noted are these: Lodderomyces parapsilosis, ATCC 22019, 48 h. The test is classed as functional. In outline:
as §1

The subject of test [2] is Nakaseomyces glabratus. Put plainly: Antifungal activity against Candida glabrata isolate 4198 after 48 hrs by broth microdilution method. The test is classed as functional. Summed up:
as §1

In test [3] the test system is Nakaseomyces glabratus. Briefly: Antifungal activity against Candida glabrata isolate 4205 after 48 hrs by broth microdilution method. The test is classed as functional. The conditions noted are these: isolate 4205, 48 h. In outline:
as §1

In test [4] the test system is Nakaseomyces glabratus. Briefly: Antifungal activity against Candida glabrata isolate 4370 after 48 hrs by broth microdilution method. The test is classed as functional. In outline: as §1
Test [5] has as its system Nakaseomyces glabratus. Briefly: Antifungal activity against 2.44 x 10^8 CFU Candida glabrata isolate 4293 infected in CD1 mouse assessed as reduction in colony forming units treated with a therapeutic regimen of sterile saline solution from day 1 to day 2 followed by 15 mg/kg/day drug administration via oral gavage from day 3 to day 6 post […] challenge measured on day 7 postinfection relative to control. The test is classed as functional, organism-based. In outline: (§2)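 CD1 male mice, 25 g, made neutropenic with intraperitoneal cyclophosphamide at 200 mg/kg/day on days −4, +1 and +4. Infected intravenously with C. glabrata 4293 in 0.2 ml. Therapy starts 24 h postchallenge: sterile saline placebo, then once-daily oral gavage in 0.2 ml. Kidney pairs homogenized and plated on Sabouraud dextrose agar for CFU; seven to eight animals per group; medians reported.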

Test [6] relates to Nakaseomyces glabratus. Put plainly: Antifungal activity against Candida glabrata isolate 4293 pretreated overnight with 0.5 times of amphotericin B MIC measured after 48 hrs by broth microdilution method. The test is classed as functional.
The subject of test [7] is Nakaseomyces glabratus. Put plainly: Antifungal activity against Candida glabrata isolate 4205 pretreated overnight with 0.5 times of caspofungin MIC measured after 48 hrs by broth microdilution method. The test is classed as functional.
In test [8] the test system is Nakaseomyces glabratus. Put plainly: Antifungal activity against Candida glabrata isolate 4293 assessed as viable yeast cells pretreated overnight with 0.015 ug/ml caspofungin measured at 0.5 ug/ml after 48 hrs. The test is classed as functional.
Test [9] concerns Nakaseomyces glabratus. Put plainly: Antifungal activity against Candida glabrata isolate 4293 assessed as viable yeast cells pretreated overnight with 0.015 ug/ml caspofungin measured at 4 ug/ml measured after 48 hrs. The test is classed as functional.
The subject of test [10] is Nakaseomyces glabratus. Put plainly: Antifungal activity against Candida glabrata isolate 4293 pretreated overnight with 0.5 times of caspofungin MIC measured at 5 ug/disk after 24 hrs by halo assay. The test is classed as functional. The conditions noted are these: read-out: IZ. Summed up: (§3)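 Exposed or unexposed C. glabrata 4293 cells (1 x 10^6 CFU/ml) plated on Mueller-Hinton agar with methylene blue. 6-mm disks loaded with 20 µl posaconazole at 5 or 15 µg. Incubated at 35°C; inhibition zone diameters measured at 24 and 48 h; quintuplicate.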

Test [11] relates to Nakaseomyces glabratus. Put plainly: Antifungal activity against Candida glabrata isolate 4198 pretreated overnight with 0.5 times of amphotericin B MIC measured after 48 hrs by broth microdilution method. The test is classed as functional.
The test system of test [12] is Nakaseomyces glabratus. Put plainly: Antifungal activity against Candida glabrata isolate 4293 at 15 ug/disk after 24 hrs by halo assay. The following applies: isolate 4293, 24 h, read-out: IZ. The test is classed as functional. Summed up:
as §3

Test [13] concerns Nakaseomyces glabratus. Put plainly: Antifungal activity against Candida glabrata isolate 4293 pretreated overnight with 0.125 times of caspofungin MIC measured at 5 ug/disk after 24 hrs by halo assay. The test is classed as functional. The conditions noted are these: read-out: IZ. Summed up:
as §3

The test system of test [14] is Nakaseomyces glabratus. Put plainly: Antifungal activity against 1.04 x 10^8 CFU Candida glabrata isolate 4293 infected in CD1 mouse assessed as reduction in colony forming units treated with a therapeutic regimen of sterile saline solution from day 1 to day 2 followed by 30 mg/kg/day drug administration via oral gavage from day 3 to day 6 post viral challenge measured on day 7 postinfection relative to control. The test is classed as functional, organism-based. Summed up:
as §2

The subject of test [15] is Nakaseomyces glabratus. Put plainly: Antifungal activity against Candida glabrata isolate 4293 pretreated overnight with 0.5 times of amphotericin B MIC measured at 5 ug/disk after 24 hrs by halo assay. The test is classed as functional. The following applies: read-out: IZ. Summed up:
as §3

In test [16] the test system is Nakaseomyces glabratus. Put plainly: Antifungal activity against Candida glabrata isolate 4370 pretreated overnight with 0.5 times of caspofungin MIC measured after 48 hrs by broth microdilution method. The test is classed as functional.
In test [17] the test system is Nakaseomyces glabratus. Briefly: Antifungal activity against Candida glabrata isolate 4293 pretreated overnight with 0.125 times of caspofungin MIC measured at 15 ug/disk after 24 hrs by halo assay. The test is classed as functional. The conditions noted are these: read-out: IZ. Summed up: as §3
Test [18] relates to Nakaseomyces glabratus. Put plainly: Antifungal activity against Candida glabrata isolate 4293 pretreated overnight with 0.5 times of caspofungin MIC measured after 48 hrs by broth microdilution method. The test is classed as functional.
For test [19], the system named is Nakaseomyces glabratus. Put plainly: Antifungal activity against Candida glabrata isolate 4198 pretreated overnight with 0.5 times of caspofungin MIC measured after 48 hrs by broth microdilution method. The test is classed as functional.
The subject of test [20] is Nakaseomyces glabratus. Briefly: Antifungal activity against Candida glabrata isolate 4205 pretreated overnight with 0.5 times of amphotericin B MIC measured after 48 hrs by broth microdilution method. The test is classed as functional.
The test system of test [21] is Nakaseomyces glabratus. Put plainly: Antifungal activity against Candida glabrata isolate 4293 assessed as viable yeast cells pretreated overnight with 0.25 ug/ml caspofungin measured at 0.5 ug/ml after 48 hrs. The test is classed as functional.
The test system of test [22] is Nakaseomyces glabratus. Put plainly: Antifungal activity against Candida glabrata isolate 4293 assessed as viable yeast cells pretreated overnight with 0.25 ug/ml caspofungin measured at 4 ug/ml measured after 48 hrs. The test is classed as functional.
Test [23] has as its system Nakaseomyces glabratus. Put plainly: Antifungal activity against Candida glabrata isolate 4293 at 5 ug/disk after 24 hrs by halo assay. The test is classed as functional. The following applies: isolate 4293, 24 h, read-out: IZ. Summed up:
as §3

The subject of test [24] is Nakaseomyces glabratus. Briefly: Antifungal activity against Candida glabrata isolate 4293 pretreated overnight with 0.5 times of caspofungin MIC measured at 15 ug/disk after 24 hrs by halo assay. The following applies: read-out: IZ. The test is classed as functional. In outline: as §3
In test [25] the test system is Nakaseomyces glabratus. Briefly: Antifungal activity against Candida glabrata isolate 4293 pretreated overnight with 0.125 times of amphotericin B MIC measured at 5 ug/disk after 24 hrs by halo assay. The test is classed as functional. The following applies: read-out: IZ. Summed up: as §3
Test [26] has as its system Nakaseomyces glabratus. Briefly: Antifungal activity against Candida glabrata isolate 4293 pretreated overnight with 0.125 times of amphotericin B MIC measured at 15 ug/disk after 24 hrs by halo assay. The test is classed as functional. The conditions noted are these: read-out: IZ. Summed up:
as §3

For test [27], the system named is Nakaseomyces glabratus. Briefly: Antifungal activity against Candida glabrata isolate 4293 pretreated overnight with 0.5 times of amphotericin B MIC measured at 15 ug/disk after 24 hrs by halo assay. The test is classed as functional. The following applies: read-out: IZ. Summed up: as §3
In test [28] the test system is Nakaseomyces glabratus. Briefly: Antifungal activity against Candida glabrata isolate 4370 pretreated overnight with 0.5 times of amphotericin B MIC measured after 48 hrs by broth microdilution method. The test is classed as functional.

≈ marks a conversion by molar mass, not a printed value. Calls of active or inactive are those of the source. The rule behind the calls is not given here.

For `OC(Cn1cncn1)(Cn1cncn1)c1ccc(F)cc1F` [FLUCONAZOLE], the minimum inhibitory concentration (MIC) against Nakaseomyces glabratus [1] is 32 µg/mL (≈ 104 µM); with Candida parapsilosis, 4 µg/mL (≈ 13.1 µM); in the test on Nakaseomyces glabratus [2], above 64 µg/mL; against Nakaseomyces glabratus [3], 1 µg/mL (≈ 3.27 µM); against Nakaseomyces glabratus [4], 16 µg/mL (≈ 52.2 µM).

For `CC[C@@H]([C@H](C)O)n1ncn(-c2ccc(N3CCN(c4ccc(OC[C@@H]5CO[C@@](Cn6cncn6)(c6ccc(F)cc6F)C5)cc4)CC3)cc2)c1=O` [POSACONAZOLE], the result with Nakaseomyces glabratus [5] and in the test with Nakaseomyces glabratus [14] was Active. The MIC in the test on Nakaseomyces glabratus [6] is 0.25 µg/mL (≈ 0.357 µM); with Nakaseomyces glabratus [7], 0.06 µg/mL (≈ 0.0856 µM); against Nakaseomyces glabratus [1] it was 0.25 µg/mL (≈ 0.357 µM); against Candida parapsilosis it was at most 0.03 µg/mL; with Nakaseomyces glabratus [11], 0.5 µg/mL (≈ 0.713 µM); against Nakaseomyces glabratus [2], 0.5 µg/mL (≈ 0.713 µM). In addition, the minimal inhibitory concentration (MIC) in the test with Nakaseomyces glabratus [16] is 0.125 µg/mL (≈ 0.178 µM); in the test on Nakaseomyces glabratus [18], 0.125 µg/mL (≈ 0.178 µM); in the test with Nakaseomyces glabratus [19], 1 µg/mL (≈ 1.43 µM); in the test with Nakaseomyces glabratus [20], at most 0.03 µg/mL; against Nakaseomyces glabratus [3], at most 0.03 µg/mL; in the test with Nakaseomyces glabratus [4], 0.06 µg/mL (≈ 0.0856 µM). Further, the minimum inhibitory concentration (MIC) in the test on Nakaseomyces glabratus [28] was determined as 0.06 µg/mL (≈ 0.0856 µM). The Activity with Nakaseomyces glabratus [8] was 6.2%; with Nakaseomyces glabratus [9], 0.01%; in the test with Nakaseomyces glabratus [21], 6.2%; in the test on Nakaseomyces glabratus [22], 0.01%. Moreover, the zone of inhibition at 5 µg/disc in the test on Nakaseomyces glabratus [10] came to 26.8 mm; in the test on Nakaseomyces glabratus [13], 28 mm; with Nakaseomyces glabratus [15], 28.4 mm; in the test with Nakaseomyces glabratus [23], 29 mm; in the test with Nakaseomyces glabratus [25], 27 mm. The zone of inhibition at 15 µg/disc with Nakaseomyces glabratus [12] turned out to be 30 mm; in the test on Nakaseomyces glabratus [17], 29.6 mm; in the test with Nakaseomyces glabratus [24] it was 29 mm; in the test on Nakaseomyces glabratus [26] it was 30 mm; in the test on Nakaseomyces glabratus [27], 29.8 mm.

For the origin of these results see ChEMBL document CHEMBL1151473, “Posaconazole activity against Candida glabrata after exposure to caspofungin or amphotericin B” (2008).
